Experiments:
[1] = Compound was evaluated for the ratio of apparent inactivation rate constant k2 to apparent binding constant Ki; conditions: read-out: k2 / Ki
Outline: (§1)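 Mercurial papain activated with L-cysteine for 45 min at 25 °C in 50 mM phosphate, 1 mM EDTA, pH 6.2. Papain (0.11 μM) was incubated at 25 °C and pH 6.2, in 20% CH3CN, with excess inhibitor. Aliquots taken about every 10 min were diluted 10-fold into buffer containing 2 mM Cbz-Gly-ONp. Residual activity was read at 340 nm, corrected for spontaneous hydrolysis, and analysed by Kitz–Wilson plot.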

[2] = biological target: T1, Papain (Carica papaya) (UniProt P00784); experiment: Compound was evaluated for papain inactivation. [I] is the inhibitor concentration; 60-1000; format: functional; outline: as §1
T1 sequence (whole entry): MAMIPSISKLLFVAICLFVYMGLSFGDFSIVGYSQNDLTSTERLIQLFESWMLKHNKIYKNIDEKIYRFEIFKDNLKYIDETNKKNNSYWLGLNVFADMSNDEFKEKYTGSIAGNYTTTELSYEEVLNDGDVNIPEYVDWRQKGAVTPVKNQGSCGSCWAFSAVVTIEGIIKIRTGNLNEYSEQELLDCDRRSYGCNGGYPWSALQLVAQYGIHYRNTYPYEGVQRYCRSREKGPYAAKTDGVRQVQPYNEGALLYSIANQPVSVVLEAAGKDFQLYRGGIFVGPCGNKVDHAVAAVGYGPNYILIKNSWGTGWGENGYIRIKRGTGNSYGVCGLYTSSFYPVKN

[3] = biological target: T1, Papain (Carica papaya); experiment: Compound was evaluated for papain inactivation. [I] is the inhibitor concentration; 0.05-1.08; format: functional; outline: as §1
[4] = biological target: T1, Papain (Carica papaya); experiment: Compound was evaluated for papain inactivation. [I] is the inhibitor concentration; 30-450; format: functional; outline: as §1
[5] = biological target: T1, Papain (Carica papaya); experiment: Compound was evaluated for papain inactivation. [I] is the inhibitor concentration; 0.07-0.58; format: functional; outline: as §1
[6] = biological target: T1, Papain (Carica papaya); experiment: Compound was evaluated for papain inactivation. [I] is the inhibitor concentration; 2-30; format: functional; outline: as §1
[7] = biological target: T1, Papain (Carica papaya); experiment: Compound was evaluated for papain inactivation. [I] is the inhibitor concentration; 1.42-10; format: functional; outline: as §1
[8] = biological target: T1, Papain (Carica papaya); experiment: Compound was evaluated for papain inactivation. [I] is the inhibitor concentration; 6-35; format: functional; outline: as §1
[9] = biological target: T1, Papain (Carica papaya); experiment: Compound was evaluated for papain inactivation. [I] is the inhibitor concentration; 0.87-10; format: functional; outline: as §1
[10] = biological target: T1, Papain (Carica papaya); experiment: Compound was evaluated for papain inactivation. [I] is the inhibitor concentration; 60-500; format: functional; outline: as §1
[11] = biological target: T1, Papain (Carica papaya); experiment: Compound was evaluated for papain inactivation. [I] is the inhibitor concentration; 80-160; format: functional; outline: as §1
[12] = biological target: T1, Papain (Carica papaya); experiment: Compound was evaluated for papain inactivation. [I] is the inhibitor concentration; 1-8; format: functional; outline: as §1

`CC(=O)NC(Cc1ccccc1)C(=O)NC/C=C/C(N)=O` (stereo unspecified) gave a kinact/KI [1] of 1.1 M⁻¹ s⁻¹ and an I [2] of 60 µM.

Work on `COC(=O)/C=C/CNC(=O)[C@@H](CC(C)C)NC(C)=O` yielded a kinact/KI [1] of 2.46 M⁻¹ s⁻¹ and an I [3] of 0.056 mM.

In the case of `CC(=O)NC(Cc1ccccc1)C(=O)NC/C=C/C(=O)O` (stereo unspecified), the kinact/KI [1] was 5 M⁻¹ s⁻¹ and the I [4] was 30 µM.

With `COC(=O)/C=C/CNC(=O)[C@@H](CCSC)NC(C)=O` the kinact/KI [1] was 2.06 M⁻¹ s⁻¹ and the I [5] was 0.07 mM.

Work on `CC(=O)NC(Cc1ccccc1)C(=O)NC/C=C/S(C)(=O)=O` (stereo unspecified) yielded a kinact/KI [1] of 18.7 M⁻¹ s⁻¹ and an I [6] of 2 µM.

`COC(=O)/C=C/CNC(=O)c1ccccc1` gave a kinact/KI [1] of 0.05 M⁻¹ s⁻¹ and an I [7] of 1.42 mM.

For `COC(=O)/C=C/CNC(=O)C(Cc1ccccc1)NC(C)=O` (stereo unspecified), the kinact/KI [1] was 26.1 M⁻¹ s⁻¹ and the I [8] was 6 µM.

`COC(=O)/C=C/CNC(=O)CCc1ccccc1` showed a kinact/KI [1] of 0.23 M⁻¹ s⁻¹ and an I [9] of 0.87 mM.

`CC(=O)NC(Cc1ccccc1)C(=O)NC/C=C/C#N` (stereo unspecified) gave a kinact/KI [1] of 1.7 M⁻¹ s⁻¹ and an I [10] of 60 µM.

Work on `CC(=O)NC(Cc1ccccc1)C(=O)NC/C=C/c1ccc([N+](=O)[O-])cc1` (stereo unspecified) yielded an I [11] of 80 µM.

Work on `COC(=O)/C=C/CNC(=O)[C@H](Cc1ccccc1)NC(C)=O` yielded a kinact/KI [1] of 0.25 M⁻¹ s⁻¹ and an I [12] of 1 mM.

Source: ChEMBL document CHEMBL1125406, “Structure-activity relationships for inhibition of papain by peptide Michael acceptors” (J Med Chem, 1992)
